{"source": "PubChem BioAssay AID463146", "about": "(The Scripps Research Institute Molecular Screening Center, 2010)", "target": "Protein phosphatase methylesterase 1 (Homo sapiens) (UniProt Q9Y570)", "sequence (Q9Y570 whole entry, looked up)": "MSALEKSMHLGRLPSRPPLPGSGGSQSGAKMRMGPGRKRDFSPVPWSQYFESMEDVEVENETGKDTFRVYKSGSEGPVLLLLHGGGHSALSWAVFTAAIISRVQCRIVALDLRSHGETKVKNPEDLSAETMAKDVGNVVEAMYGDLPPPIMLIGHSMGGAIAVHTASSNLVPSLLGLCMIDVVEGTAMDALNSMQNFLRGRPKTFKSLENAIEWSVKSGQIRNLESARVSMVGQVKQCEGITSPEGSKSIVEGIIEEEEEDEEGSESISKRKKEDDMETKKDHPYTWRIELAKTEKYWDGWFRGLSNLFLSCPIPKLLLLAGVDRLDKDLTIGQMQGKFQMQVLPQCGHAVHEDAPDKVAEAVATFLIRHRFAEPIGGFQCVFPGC", "assay": "PME-1 inhibition in proteomic lysates, late-stage follow-up, cell lysate, gel ABPP, fluorescence, HeLa, MDA-MB-231 (AID 463146)", "settings": "HeLa/MDA-MB-231 lysate, FP-Rh gel ABPP fluorescence, at 10 µM (top of the series)", "outline": "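Timing: 30 min compound at 25 °C, 20 min probe | Material: PME-1 in HeLa or MDA-MB-231 lysate | Evaluation: % inhibition from PME-1 band intensity | Signal: SDS-PAGE separation with in-gel fluorescence scanning of probe labeling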", "data": [{"smiles": "COC(=O)N1C(=O)[C@](c2ccccc2)(C2CCCCC2)N1C(=O)OC", "values": [{"measurement": "inhibition", "setting": "HeLa Lysate", "result": 100, "unit": "%"}, {"measurement": "inhibition", "setting": "MDA-MB-231 Lysate", "result": 100, "unit": "%"}]}, {"smiles": "COC(=O)N1C(=O)[C@@](c2ccccc2)(C2CCCC2)N1C(=O)OC", "values": [{"measurement": "inhibition", "setting": "HeLa Lysate", "result": 100, "unit": "%"}]}, {"smiles": "COC(=O)N1C(=O)[C@@](c2ccccc2)(C2CCCCC2)N1C(=O)OC", "values": [{"measurement": "inhibition", "setting": "HeLa Lysate", "result": 100, "unit": "%"}]}, {"smiles": "COC(=O)N1C(=O)[C@](c2ccccc2)(C2CCCC2)N1C(=O)OC", "values": [{"measurement": "inhibition", "setting": "HeLa Lysate", "result": 100, "unit": "%"}, {"measurement": "inhibition", "setting": "MDA-MB-231 Lysate", "result": 100, "unit": "%"}]}]}
